Data from ChEMBL document CHEMBL1155488, “Carbamate derivatives of betulinic acid and betulin with selective cytotoxic activity” (Bioorg Med Chem Lett, 2010).
Calls of active or inactive are those of the source. The rule behind the calls is not given here.

Experiments:
A2780 [1] = experiment: Cytotoxicity against human A2780 cells after 96 hrs by SRB assay; type: functional, cell-based; settings: A2780, 96 h
DLD-1 [2] = experiment: Cytotoxicity against human DLD1 cells after 96 hrs by SRB assay; type: functional, cell-based; settings: DLD-1, 96 h
HCT-8 [3] = experiment: Cytotoxicity against human HCT8 cells after 96 hrs by SRB assay; type: functional, cell-based; settings: HCT-8, 96 h
HCT-116 [4] = experiment: Cytotoxicity against human HCT116 cells after 96 hrs by SRB assay; type: functional, cell-based; settings: HCT-116, 96 h
HT-29 [5] = experiment: Cytotoxicity against human HT-29 cells after 96 hrs by SRB assay; type: functional, cell-based; settings: HT-29, 96 h
[6] = Cytotoxicity against human Liposarcoma cells after 96 hrs by SRB assay; type: functional, cell-based
MCF7 [7] = experiment: Cytotoxicity against human MCF7 cells after 96 hrs by SRB assay; type: functional, cell-based; settings: MCF7, 96 h
SW480 [8] = experiment: Cytotoxicity against human SW480 cells after 96 hrs by SRB assay; type: functional, cell-based; settings: SW480, 96 h
SW-1736 = experiment: Cytotoxicity against human SW1736 cells after 96 hrs by SRB assay; type: functional, cell-based; settings: SW-1736, 96 h
A549 [9] = experiment: Induction of apoptosis in human A549 cells assessed as caspase3/7 activation at equitoxic IC90 after 6 hrs; type: functional, cell-based
[10] = Cytotoxicity against human 518A2 cells after 96 hrs by SRB assay; type: functional, cell-based; settings: 518A2, 96 h
FaDu [11] = experiment: Cytotoxicity against human FADU cells after 96 hrs by SRB assay; type: functional, cell-based
8505C [12] = experiment: Cytotoxicity against human 8505C cells after 96 hrs by SRB assay; type: functional, cell-based
[13] = Cytotoxicity against human A253 cells after 96 hrs by SRB assay; type: functional, cell-based; settings: A253, 96 h
A-431 [14] = experiment: Cytotoxicity against human A431 cells after 96 hrs by SRB assay; type: functional, cell-based; settings: A-431, 96 h
A549 [15] = experiment: Cytotoxicity against human A549 cells after 96 hrs by SRB assay; type: functional, cell-based; settings: A549, 96 h
[16] = Selectivity index, ratio of IC50 for human fibroblast to IC50 for human Liposarcoma cells
Method in brief: (§1)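 The selectivity index was calculated as the IC50 on human fibroblasts divided by the IC50 on the corresponding tumor cell line.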

HT-29 [17] = experiment: Selectivity index, ratio of IC50 for human fibroblast to IC50 for human HT-29 cells; method in brief: as §1
HCT-116 [18] = experiment: Selectivity index, ratio of IC50 for human fibroblast to IC50 for human HCT116 cells; method in brief: as §1
HCT-8 [19] = experiment: Selectivity index, ratio of IC50 for human fibroblast to IC50 for human HCT8 cells; method in brief: as §1
FaDu [20] = experiment: Selectivity index, ratio of IC50 for human fibroblast to IC50 for human FADU cells; method in brief: as §1
DLD-1 [21] = experiment: Selectivity index, ratio of IC50 for human fibroblast to IC50 for human DLD1 cells; method in brief: as §1
A2780 [22] = experiment: Selectivity index, ratio of IC50 for human fibroblast to IC50 for human A2780 cells; method in brief: as §1
A549 [23] = experiment: Selectivity index, ratio of IC50 for human fibroblast to IC50 for human A549 cells; method in brief: as §1
A-431 [24] = experiment: Selectivity index, ratio of IC50 for human fibroblast to IC50 for human A431 cells; method in brief: as §1
[25] = Selectivity index, ratio of IC50 for human fibroblast to IC50 for human A253 cells; method in brief: as §1
8505C [26] = experiment: Selectivity index, ratio of IC50 for human fibroblast to IC50 for human 8505C cells; method in brief: as §1
[27] = Selectivity index, ratio of IC50 for human fibroblast to IC50 for human 518A2 cells; method in brief: as §1
MCF7 [28] = experiment: Selectivity index, ratio of IC50 for human fibroblast to IC50 for human MCF7 cells; method in brief: as §1
SW480 [29] = experiment: Selectivity index, ratio of IC50 for human fibroblast to IC50 for human SW480 cells; method in brief: as §1
[30] = Selectivity index, ratio of IC50 for human fibroblast to IC50 for human SW1736 cells; method in brief: as §1
[31] = Cytotoxicity against human fibroblast after 96 hrs by SRB assay; type: cell-based

Compound	IC50 (A2780 [1])	IC50 (DLD-1 [2])	IC50 (HCT-8 [3])	IC50 (HCT-116 [4])	IC50 (HT-29 [5])	IC50 [6]	IC50 (MCF7 [7])	IC50 (SW480 [8])	IC50 (SW-1736)	IC50 [10]	IC50 (FaDu [11])	IC50 (8505C [12])	IC50 [13]	IC50 (A-431 [14])	IC50 (A549 [15])	further results
C=C(C)[C@@H]1CC[C@]2(C(=O)O)CC[C@]3(C)[C@H](CC[C@@H]4[C@@]5(C)CC[C@H](OC(=O)NCC)C(C)(C)[C@@H]5CC[C@]43C)[C@@H]12	7.41 µM	17 µM	16.7 µM	15.2 µM	16.7 µM	17.9 µM	17.4 µM	16.6 µM	5.24 µM	17.8 µM	13.8 µM	17.6 µM	17.3 µM	15.2 µM	5.55 µM	Activity (A549 [9]): Active
C=C(C)[C@@H]1CC[C@]2(C(=O)O)CC[C@]3(C)[C@H](CC[C@@H]4[C@@]5(C)CC[C@H](O)C(C)(C)[C@@H]5CC[C@]43C)[C@@H]12 [BETULINIC ACID]	11.1 µM	11.9 µM	13.1 µM	10.8 µM	13.9 µM	12.1 µM	12.3 µM	6.48 µM	13.1 µM	8.13 µM	10.2 µM	7.26 µM	9.18 µM	12.6 µM	11.1 µM	Ratio IC50 [16]: 1.72; Ratio IC50 (HT-29 [17]): 1.49; Ratio IC50 (HCT-116 [18]): 1.93; Ratio IC50 (HCT-8 [19]): 1.59; Ratio IC50 (FaDu [20]): 2.04; Ratio IC50 (DLD-1 [21]): 1.75; Ratio IC50 (A2780 [22]): 1.88; Ratio IC50 (A549 [23]): 1.87; Ratio IC50 (A-431 [24]): 1.65; Ratio IC50 [25]: 2.27; Ratio IC50 (8505C [26]): 2.87; Ratio IC50 [27]: 2.56; Ratio IC50 (MCF7 [28]): 1.7; Ratio IC50 (SW480 [29]): 3.21; Ratio IC50 [30]: 1.59; IC50 [31]: 20.8 µM
C=C(C)[C@@H]1CC[C@]2(COC(C)=O)CC[C@]3(C)[C@H](CC[C@@H]4[C@@]5(C)CC[C@H](O)C(C)(C)[C@@H]5CC[C@]43C)[C@@H]12	11.7 µM	13.1 µM	18 µM	10.7 µM	11 µM	15.5 µM	11.4 µM	13.7 µM	12 µM	15.8 µM	14 µM	14.7 µM	12.9 µM	12.2 µM	14.4 µM	–
C=C(C)[C@@H]1CC[C@]2(C(=O)O)CC[C@]3(C)[C@H](CC[C@@H]4[C@@]5(C)CC[C@H](OC(=O)Nc6ccccc6)C(C)(C)[C@@H]5CC[C@]43C)[C@@H]12	24.8 µM	26.3 µM	25.2 µM	21.4 µM	31.6 µM	51.9 µM	47.9 µM	41.1 µM	18.8 µM	51.5 µM	24.2 µM	39.6 µM	34.7 µM	26.7 µM	22.4 µM	–
C=C(C)[C@@H]1CC[C@]2(COC(=O)Nc3ccccc3)CC[C@]3(C)[C@H](CC[C@@H]4[C@@]5(C)CC[C@H](OC(=O)Nc6ccccc6)C(C)(C)[C@@H]5CC[C@]43C)[C@@H]12 [BIS(PHENYLCARBAMATE)BETULIN]	80.6 µM	> 100 µM	> 100 µM	> 100 µM	69.2 µM	> 100 µM	> 100 µM	> 100 µM	> 100 µM	> 100 µM	> 100 µM	> 100 µM	> 100 µM	> 100 µM	> 100 µM	–
C=C(C)[C@@H]1CC[C@]2(C(=O)OC)CC[C@]3(C)[C@H](CC[C@@H]4[C@@]5(C)CC[C@H](OC(=O)Nc6ccccc6)C(C)(C)[C@@H]5CC[C@]43C)[C@@H]12	69.5 µM	> 100 µM	> 100 µM	> 100 µM	69 µM	> 100 µM	> 100 µM	> 100 µM	> 100 µM	> 100 µM	> 100 µM	> 100 µM	> 100 µM	91.5 µM	> 100 µM	–
C=C(C)[C@@H]1CC[C@]2(C(=O)OC)CC[C@]3(C)[C@H](CC[C@@H]4[C@@]5(C)CC[C@H](O)C(C)(C)[C@@H]5CC[C@]43C)[C@@H]12 [METHYL BETULINATE]	29.3 µM	45.9 µM	17.2 µM	20.5 µM	30.7 µM	23.3 µM	24.4 µM	17.9 µM	32.1 µM	28.8 µM	20.3 µM	23.7 µM	18.5 µM	27 µM	20.6 µM	–
C=C(C)[C@@H]1CC[C@]2(COC(C)=O)CC[C@]3(C)[C@H](CC[C@@H]4[C@@]5(C)CC[C@H](OC(=O)Nc6ccccc6)C(C)(C)[C@@H]5CC[C@]43C)[C@@H]12	84.2 µM	> 100 µM	> 100 µM	> 100 µM	76.4 µM	> 100 µM	> 100 µM	> 100 µM	> 100 µM	> 100 µM	> 100 µM	> 100 µM	> 100 µM	> 100 µM	> 100 µM	–
C=C(C)[C@@H]1CC[C@]2(C(=O)OC)CC[C@]3(C)[C@H](CC[C@@H]4[C@@]5(C)CC[C@H](OC(=O)NCC)C(C)(C)[C@@H]5CC[C@]43C)[C@@H]12	8.35 µM	18.9 µM	15 µM	13.5 µM	7.22 µM	6.85 µM	7.03 µM	6.67 µM	2.35 µM	16.7 µM	5.53 µM	7.22 µM	16.7 µM	14.8 µM	2.32 µM	–
